# Test results: ChEMBL document CHEMBL4339192, “De Novo Designed Amphipathic α-Helical Antimicrobial Peptides Incorporating Dab and Dap Residues on the Polar Face To Treat the Gram-Negative Pathogen, Acinetobacter baumannii” (J Med Chem, 2019)
# Where a SMILES comes first, the peptide text is derived from it. [ ]: non-standard residue; d: D form. Dab = NCC[C@H](N)C(=O)O
# What was measured:
# Acinetobacter baumannii [1] = assay: Ratio of MIC for Acinetobacter baumannii 649 measured in presence of 25% human serum to MIC for Acinetobacter baumannii 649 in absence of 25% human serum; format: functional
# How it was run: (§1)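 Blood strain 649 was tested by MH broth microdilution with and without 25% (v/v) human serum added to the medium. The test used a final inoculum of 5 × 10^5 cfu/mL and incubation at 37 °C. The ratio is the MIC in serum over the MIC in MH alone.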
# Acinetobacter baumannii [2] = assay: Antibacterial activity against Acinetobacter baumannii isolate 1035794 measured after 24 hrs by microtiter dilution method; format: functional; conditions: isolate 1035794, 24 h
# How it was run: (§2)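 Broth microdilution in Mueller-Hinton (MH) medium. […] Plates were incubated 24 h at 37 °C. MIC was the lowest peptide concentration that inhibited growth, based on three sets of replicates.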
# Acinetobacter baumannii [3] = assay: Antibacterial activity against polymyxin B/colistin-resistant Acinetobacter baumannii M89955 measured after 24 hrs by microtiter dilution method; format: functional; conditions: M89955, 24 h; how it was run: as §2
# [4] = Therapeutic index, ratio of HC50 for human RBC to MIC for polymyxin B/colistin-resistant Acinetobacter baumannii M89949; format: toxicity; conditions: human red blood cells, read-out: TI
# How it was run: (§3)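 T.I. = HC50/MIC. For HC50, peptide (quantified by amino acid analysis) was two-fold serially diluted over 12 concentrations up to 1000 μg/mL. It was incubated with 1% fresh human erythrocytes in PBS, pH 7.4, for 18 h at 37 °C. After 800g centrifugation, hemoglobin was read at 570 nm against water (100%) and no-peptide (0%) controls. HC50 came from a lysis-versus-concentration plot, average of 3 replicates.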
# Acinetobacter baumannii [5] = assay: Antibacterial activity against Acinetobacter baumannii isolate 1010245 measured after 24 hrs by microtiter dilution method; format: functional; conditions: isolate 1010245, 24 h; how it was run: as §2
# Acinetobacter baumannii [6] = assay: Antibacterial activity against Acinetobacter baumannii isolate 9383370 measured after 24 hrs by microtiter dilution method; format: functional; conditions: isolate 9383370, 24 h; how it was run: as §2
# Acinetobacter baumannii [7] = assay: Antibacterial activity against polymyxin B/colistin-resistant Acinetobacter baumannii M89963 measured after 24 hrs by microtiter dilution method; format: functional; conditions: M89963, 24 h; how it was run: as §2
# Acinetobacter baumannii [8] = assay: Antibacterial activity against Acinetobacter baumannii isolate 952654 measured after 24 hrs by microtiter dilution method; format: functional; conditions: isolate 952654, 24 h; how it was run: as §2
# Acinetobacter baumannii [9] = assay: Antibacterial activity against Acinetobacter baumannii isolate 1021371 measured after 24 hrs by microtiter dilution method; format: functional; conditions: isolate 1021371, 24 h; how it was run: as §2
# Acinetobacter baumannii [10] = assay: Antibacterial activity against Acinetobacter baumannii isolate 961997 measured after 24 hrs by microtiter dilution method; format: functional; conditions: isolate 961997, 24 h; how it was run: as §2
# [11] = Therapeutic index, ratio of HC50 for human RBC to MIC for polymyxin B/colistin-resistant Acinetobacter baumannii M89941; format: toxicity; conditions: human red blood cells, read-out: TI; how it was run: as §3
# Acinetobacter baumannii [12] = assay: Antibacterial activity against polymyxin B/colistin-resistant Acinetobacter baumannii M89952 measured after 24 hrs by microtiter dilution method; format: functional; conditions: M89952, 24 h; how it was run: as §2
# Acinetobacter baumannii [13] = assay: Antibacterial activity against polymyxin B/colistin-resistant Acinetobacter baumannii M89951 measured after 24 hrs by microtiter dilution method; format: functional; conditions: M89951, 24 h; how it was run: as §2
# [14] = Therapeutic index, ratio of HC50 for human RBC to MIC for polymyxin B/colistin-resistant Acinetobacter baumannii M89952; format: toxicity; conditions: human red blood cells, read-out: TI; how it was run: as §3
# Acinetobacter baumannii [15] = assay: Antibacterial activity against Acinetobacter baumannii isolate 1002956 measured after 24 hrs by microtiter dilution method; format: functional; conditions: isolate 1002956, 24 h; how it was run: as §2
# Acinetobacter baumannii [16] = assay: Antibacterial activity against Acinetobacter baumannii 649 measured after 24 hrs in presence of 25% human serum by microtiter dilution method; format: functional; conditions: Acinetobacter baumannii, 649, 24 h; how it was run: as §1
# [17] = Therapeutic index, ratio of HC50 for human RBC to MIC for polymyxin B/colistin-resistant Acinetobacter baumannii M89963; format: toxicity; conditions: human red blood cells, read-out: TI; how it was run: as §3
# Acinetobacter baumannii [18] = assay: Antibacterial activity against Acinetobacter baumannii isolate 963618 measured after 24 hrs by microtiter dilution method; format: functional; conditions: isolate 963618, 24 h; how it was run: as §2
# Acinetobacter baumannii [19] = assay: Antibacterial activity against Acinetobacter baumannii 649 measured after 24 hrs by microtiter dilution method; format: functional; conditions: Acinetobacter baumannii, 649, 24 h; how it was run: as §2
# Acinetobacter baumannii [20] = assay: Antibacterial activity against Acinetobacter baumannii isolate 977751 measured after 24 hrs by microtiter dilution method; format: functional; conditions: isolate 977751, 24 h; how it was run: as §2
# [21] = Therapeutic index, ratio of HC50 for human RBC to MIC for polymyxin B/colistin-resistant Acinetobacter baumannii M89953; format: toxicity; conditions: human red blood cells, read-out: TI; how it was run: as §3
# Acinetobacter baumannii [22] = assay: Antibacterial activity against Acinetobacter baumannii isolate 965463 measured after 24 hrs by microtiter dilution method; format: functional; conditions: isolate 965463, 24 h; how it was run: as §2
# Acinetobacter baumannii [23] = assay: Antibacterial activity against Acinetobacter baumannii isolate 963659 measured after 24 hrs by microtiter dilution method; format: functional; conditions: isolate 963659, 24 h; how it was run: as §2
# Acinetobacter baumannii [24] = assay: Antibacterial activity against polymyxin B/colistin-resistant Acinetobacter baumannii M89941 measured after 24 hrs by microtiter dilution method; format: functional; conditions: M89941, 24 h; how it was run: as §2
# Acinetobacter baumannii [25] = assay: Antibacterial activity against Acinetobacter baumannii isolate 1001611 measured after 24 hrs by microtiter dilution method; format: functional; conditions: isolate 1001611, 24 h; how it was run: as §2
# Acinetobacter baumannii [26] = assay: Antibacterial activity against Acinetobacter baumannii isolate 1007660 measured after 24 hrs by microtiter dilution method; format: functional; conditions: isolate 1007660, 24 h; how it was run: as §2
# Acinetobacter baumannii [27] = assay: Antibacterial activity against Acinetobacter baumannii isolate 1018887 measured after 24 hrs by microtiter dilution method; format: functional; conditions: isolate 1018887, 24 h; how it was run: as §2
# Acinetobacter baumannii [28] = assay: Antibacterial activity against polymyxin B/colistin-resistant Acinetobacter baumannii M89953 measured after 24 hrs by microtiter dilution method; format: functional; conditions: M89953, 24 h; how it was run: as §2
# Acinetobacter baumannii [29] = assay: Antibacterial activity against Acinetobacter baumannii isolate 1017395 measured after 24 hrs by microtiter dilution method; format: functional; conditions: isolate 1017395, 24 h; how it was run: as §2
# Acinetobacter baumannii [30] = assay: Antibacterial activity against polymyxin B/colistin-resistant Acinetobacter baumannii M89949 measured after 24 hrs by microtiter dilution method; format: functional; conditions: M89949, 24 h; how it was run: as §2
# Acinetobacter baumannii [31] = assay: Antibacterial activity against Acinetobacter baumannii isolate 964304 measured after 24 hrs by microtiter dilution method; format: functional; conditions: isolate 964304, 24 h; how it was run: as §2
# Acinetobacter baumannii [32] = assay: Antibacterial activity against Acinetobacter baumannii isolate 981650 measured after 24 hrs by microtiter dilution method; format: functional; conditions: isolate 981650, 24 h; how it was run: as §2
# [33] = Hemolytic activity against human RBC measured after 18 hrs by spectrophotometric method; format: ADME, cell-based, Erythrocyte; conditions: human red blood cells (erythrocytes)
# How it was run: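 Peptide (amount by amino acid analysis), two-fold serial dilutions at 12 concentrations up to 1000 μg/mL, with 1% human erythrocytes in PBS pH 7.4, 37 °C, 18 h. Unlysed cells removed by centrifugation (800g); hemoglobin read at 570 nm. Water-lysed cells = 100%, no-peptide cells = 0%. HC50 from plot of % lysis vs concentration (μM), average of 3 replicates.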
# Acinetobacter baumannii [34] = assay: Antibacterial activity against Acinetobacter baumannii isolate 1010282 measured after 24 hrs by microtiter dilution method; format: functional; conditions: isolate 1010282, 24 h; how it was run: as §2
# [35] = Therapeutic index, ratio of HC50 for human RBC to MIC for polymyxin B/colistin-resistant Acinetobacter baumannii M89955; format: toxicity; conditions: human red blood cells, read-out: TI; how it was run: as §3
# Acinetobacter baumannii [36] = assay: Antibacterial activity against Acinetobacter baumannii isolate 1035166 measured after 24 hrs by microtiter dilution method; format: functional; conditions: isolate 1035166, 24 h; how it was run: as §2
# [37] = Therapeutic index, ratio of HC50 for human RBC to MIC for polymyxin B/colistin-resistant Acinetobacter baumannii M89951; format: toxicity; conditions: human red blood cells, read-out: TI; how it was run: as §3
# Acinetobacter baumannii [38] = assay: Antibacterial activity against Acinetobacter baumannii isolate 968886 measured after 24 hrs by microtiter dilution method; format: functional; conditions: isolate 968886, 24 h; how it was run: as §2
structure (smiles),measurement,setting,value
CC(=O)N[C@H](CCCCN)C(=O)N[C@H](CC(C)C)C(=O)N[C@@H](CCN)C(=O)N[C@H](CO)C(=O)N[C@H](CC(C)C)C(=O)N[C@H](CC(C)C)C(=O)N[C@@H](CCN)C(=O)N[C@@H](C(=O)N[C@H](CC(C)C)C(=O)N[C@H](CO)C(=O)N[C@@H](CCN)C(=O)N[C@H](C)C(=O)N[C@H](C)C(=O)N[C@H](C)C(=O)N[C@H](C)C(=O)N[C@H](C)C(=O)N[C@H](CC(C)C)C(=O)N[C@@H](CCN)C(=O)N[C@@H](C(=O)N[C@H](CC(C)C)C(=O)N[C@H](CC(C)C)C(=O)N[C@@H](CCN)C(=O)N[C@H](C)C(=O)N[C@H](CC(C)C)C(=O)N[C@H](CO)C(=O)N[C@@H](CCN)C(N)=O)[C@H](C)O)[C@H](C)O (Ac-[dK][dL][Dab][dS][dL][dL][Dab][dT][dL][dS][Dab][dA][dA][dA][dA][dA][dL][Dab][dT][dL][dL][Dab][dA][dL][dS][Dab]-NH2),Ratio,Acinetobacter baumannii [1],4
same,MIC,Acinetobacter baumannii [2],0.8 µM
same,MIC,Acinetobacter baumannii [3],0.8 µM
same,selectivity ratio,[4],8.6
same,MIC,Acinetobacter baumannii [5],0.8 µM
same,MIC,Acinetobacter baumannii [6],1.5 µM
same,MIC,Acinetobacter baumannii [7],0.8 µM
same,MIC,Acinetobacter baumannii [8],0.8 µM
same,MIC,Acinetobacter baumannii [9],0.8 µM
same,MIC,Acinetobacter baumannii [10],0.8 µM
same,selectivity ratio,[11],8.6
same,MIC,Acinetobacter baumannii [12],0.8 µM
same,MIC,Acinetobacter baumannii [13],0.8 µM
same,selectivity ratio,[14],8.6
same,MIC,Acinetobacter baumannii [15],0.8 µM
same,MIC,Acinetobacter baumannii [16],3 µM
same,selectivity ratio,[17],8.6
same,MIC,Acinetobacter baumannii [18],0.8 µM
same,MIC,Acinetobacter baumannii [19],0.8 µM
same,MIC,Acinetobacter baumannii [20],3.1 µM
same,selectivity ratio,[21],8.6
same,MIC,Acinetobacter baumannii [22],0.8 µM
same,MIC,Acinetobacter baumannii [23],0.4 µM
same,MIC,Acinetobacter baumannii [24],1.5 µM
same,MIC,Acinetobacter baumannii [25],0.8 µM
same,MIC,Acinetobacter baumannii [26],0.8 µM
same,MIC,Acinetobacter baumannii [27],0.5 µM
same,MIC,Acinetobacter baumannii [28],0.8 µM
same,MIC,Acinetobacter baumannii [29],0.8 µM
same,MIC,Acinetobacter baumannii [30],0.8 µM
same,MIC,Acinetobacter baumannii [31],1.5 µM
same,MIC,Acinetobacter baumannii [32],0.4 µM
same,HC50 at 18 h,[33],7.7 µM
same,MIC,Acinetobacter baumannii [34],0.8 µM
same,selectivity ratio,[35],8.6
same,MIC,Acinetobacter baumannii [36],0.8 µM
same,selectivity ratio,[37],8.6
same,MIC,Acinetobacter baumannii [38],0.8 µM
